Source: ChEMBL document CHEMBL4364284, “Design, Synthesis, and Efficacy Testing of Nitroethylene- and 7-Nitrobenzoxadiazol-Based Flavodoxin Inhibitors against Helicobacter pylori Drug-Resistant Clinical Strains and in Helicobacter pylori-Infected Mice” (J Med Chem, 2019)
≈ marks a conversion by molar mass, not a printed value. Calls of active or inactive are those of the source. The rule behind the calls is not given here.

Columns and labels:
[1] = molecular target: T1, Flavodoxin (Helicobacter pylori (strain ATCC 700392 / 26695) (Campylobacter pylori)) (UniProt O25776); assay: Inhibition of flavodoxin in Helicobacter pylori SS1 assessed as reduction in bacterial growth measured after 48 hrs by resazurin staining-based microdilution method
T1 sequence (whole entry): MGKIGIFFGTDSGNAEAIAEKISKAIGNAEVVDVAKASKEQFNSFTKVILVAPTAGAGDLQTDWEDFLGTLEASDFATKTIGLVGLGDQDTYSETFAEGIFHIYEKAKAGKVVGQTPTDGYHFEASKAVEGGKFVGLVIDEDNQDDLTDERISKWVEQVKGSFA
Procedure, shortened: (§1)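 Broth microdilution in brain heart infusion with 4% FBS. Inoculum diluted to OD600 0.01. Two-fold dilutions from a DMSO stock cover 64–0.031 μg/mL, with DMSO ≤1% v/v. Incubated 48 h at 37 °C under microaerophilic conditions. MIC is the lowest concentration giving complete growth inhibition, read by resazurin colour change and confirmed by spotting on blood agar. Run twice in triplicate.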

[2] = molecular target: T1, Flavodoxin (Helicobacter pylori (strain ATCC 700392 / 26695) (Campylobacter pylori)); assay: Inhibition of flavodoxin in Mnz-resistant Helicobacter pylori NCTC 11637 ATCC 43504 assessed as reduction in bacterial growth measured after 48 hrs by resazurin staining-based microdilution method; conditions: Helicobacter pylori NCTC 11637 = CCUG 17874 = ATCC 43504; procedure, shortened: as §1
[3] = molecular target: T1, Flavodoxin (Helicobacter pylori (strain ATCC 700392 / 26695) (Campylobacter pylori)); assay: Inhibition of flavodoxin in Helicobacter pylori ATCC 700392 26695 assessed as reduction in bacterial growth measured after 48 hrs by resazurin staining-based microdilution method; conditions: Helicobacter pylori 26695; procedure, shortened: as §1
[4] = molecular target: T1, Flavodoxin (Helicobacter pylori (strain ATCC 700392 / 26695) (Campylobacter pylori)); assay: Inhibition of flavodoxin in metronidazole-resistant Helicobacter pylori isolate 1 assessed as reduction in bacterial growth measured after 48 hrs by resazurin staining-based microdilution method
Procedure, shortened: (§2)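 Clinical isolates from gastric biopsies of patients who failed ≥2 therapies; resistance classified by EUCAST breakpoints. […] Read by resazurin colour change as the lowest concentration giving complete growth inhibition.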

[5] = molecular target: T1, Flavodoxin (Helicobacter pylori (strain ATCC 700392 / 26695) (Campylobacter pylori)); assay: Inhibition of flavodoxin in metronidazole-resistant Helicobacter pylori isolate 2 assessed as reduction in bacterial growth measured after 48 hrs by resazurin staining-based microdilution method; procedure, shortened: as §2
[6] = molecular target: T1, Flavodoxin (Helicobacter pylori (strain ATCC 700392 / 26695) (Campylobacter pylori)); assay: Inhibition of flavodoxin in clarithromycin/metronidazole-resistant Helicobacter pylori isolate 4 assessed as reduction in bacterial growth measured after 48 hrs by resazurin staining-based microdilution method; procedure, shortened: as §2
[7] = molecular target: T1, Flavodoxin (Helicobacter pylori (strain ATCC 700392 / 26695) (Campylobacter pylori)); assay: Inhibition of flavodoxin in clarithromycin/metronidazole-resistant Helicobacter pylori isolate 6 assessed as reduction in bacterial growth measured after 48 hrs by resazurin staining-based microdilution method
[8] = Stability of the compound in DMSO-d6 at pH 1 incubated for 19 hrs under shaking condition by 1H-NMR analysis; type: physicochemical; conditions: pH 1, 19 h
[9] = molecular target: T1, Flavodoxin (Helicobacter pylori (strain ATCC 700392 / 26695) (Campylobacter pylori)); assay: Binding affinity to Helicobacter pylori flavodoxin by thermal upshift assay
[10] = molecular target: T1, Flavodoxin (Helicobacter pylori (strain ATCC 700392 / 26695) (Campylobacter pylori)); assay: Binding affinity to Helicobacter pylori flavodoxin by isothermal titration calorimetric method
[11] = Cytotoxicity against human HeLa cells assessed as reduction in cell viability by XTT assay; type: cell-based; conditions: read-out: MCC50
Procedure, shortened: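 HeLa cells grown in DMEM with 10% FBS, penicillin and streptomycin at 37 °C, 5% CO2; 30 000 cells/well. XTT viability read at 450 and 650 nm. MCC50 (50% lysis) came from viability-versus-concentration curves. Two experiments, each in triplicate.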

[12] = Therapeutic index, ratio of MCC50 for human HeLa cells to MIC for inhibition of flavodoxin in Helicobacter pylori SS1 assessed as reduction in bacterial growth; type: toxicity; conditions: HeLa cells versus Helicobacter pylori SS1, read-out: TI
Procedure, shortened: (§3)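 TI is MCC50/MIC. For MCC50, HeLa cells (30 000/well, DMEM with 10% FBS) were exposed to compound at 25–1000 μM final. Viability by XTT at 450/650 nm; MCC50 is the concentration giving 50% lysis from viability curves. Run twice in triplicate.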

[13] = Therapeutic index, ratio of MCC50 for human HeLa cells to MIC for inhibition of flavodoxin in Mnz-resistant Helicobacter pylori NCTC 11637 ATCC 43504 assessed as reduction in bacterial growth; type: toxicity; conditions: read-out: TI; procedure, shortened: as §3
[14] = Therapeutic index, ratio of MCC50 for human HeLa cells to MIC for inhibition of flavodoxin in Helicobacter pylori ATCC 700392 26695 assessed as reduction in bacterial growth; type: toxicity; conditions: HeLa cells versus Helicobacter pylori ATCC 700392 26695, read-out: TI; procedure, shortened: as §3
[15] = Therapeutic index, ratio of MCC50 for human HeLa cells to MIC for inhibition of flavodoxin in metronidazole-resistant Helicobacter pylori isolate 1 assessed as reduction in bacterial growth; type: toxicity; conditions: read-out: TI; procedure, shortened: as §3
[16] = Therapeutic index, ratio of MCC50 for human HeLa cells to MIC for inhibition of flavodoxin in metronidazole-resistant Helicobacter pylori isolate 2 assessed as reduction in bacterial growth; type: toxicity; conditions: read-out: TI; procedure, shortened: as §3
[17] = Therapeutic index, ratio of MCC50 for human HeLa cells to MIC for inhibition of flavodoxin in metronidazole-resistant Helicobacter pylori isolate 3 assessed as reduction in bacterial growth; type: toxicity; conditions: read-out: TI; procedure, shortened: as §3
[18] = Therapeutic index, ratio of MCC50 for human HeLa cells to MIC for inhibition of flavodoxin in clarithromycin/metronidazole-resistant Helicobacter pylori isolate 4 assessed as reduction in bacterial growth; type: toxicity; conditions: read-out: TI; procedure, shortened: as §3
[19] = Therapeutic index, ratio of MCC50 for human HeLa cells to MIC for inhibition of flavodoxin in rifampicin-resistant Helicobacter pylori isolate 5 assessed as reduction in bacterial growth; type: toxicity; conditions: read-out: TI; procedure, shortened: as §3
[20] = Therapeutic index, ratio of MCC50 for human HeLa cells to MIC for inhibition of flavodoxin in clarithromycin/metronidazole-resistant Helicobacter pylori isolate 6 assessed as reduction in bacterial growth; type: toxicity; conditions: read-out: TI; procedure, shortened: as §3
Escherichia coli = assay: Effect on growth of Escherichia coli DH5[alpha] after 48 hrs by resazurin-dye based microdilution assay; type: organism-based
Staphylococcus aureus = assay: Effect on growth of Staphylococcus aureus ATCC 1228 after 48 hrs by resazurin-dye based microdilution assay; type: organism-based
[21] = Toxicity in NMRI mouse infected with Helicobacter pylori SS1 assessed as change in body weight at 10 to 20 mg/100g, po administered daily via gavage for 8 days starting from 1 week post-infection; type: organism-based; conditions: in vivo
Procedure, shortened: (§4)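 Female 6-week-old SPF NMRI mice infected orogastrically with Hp SS1 on days 1 and 3. Compound in 5–10% DMSO/olive oil (100 μL) given by daily oral gavage for 8 days from day 8. Body weight and appetite were monitored during treatment; infected controls received vehicle alone.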

[22] = Toxicity in NMRI mouse infected with Helicobacter pylori SS1 assessed as change in appetite at 10 to 20 mg/100g, po administered daily via gavage for 8 days starting from 1 week post-infection; type: organism-based; conditions: in vivo; procedure, shortened: as §4
[23] = Toxicity in NMRI mouse assessed as change in body weight at 10 to 20 mg/100g, po administered daily via gavage for 8 days; type: organism-based; conditions: in vivo, 192 h
Helicobacter pylori = assay: Antibacterial activity against Helicobacter pylori SS1 infected in NMRI mouse assessed as bacterial eradication at 20 mg/100g, po administered daily via gavage for 8 days starting from 1 week post-infection and measured 8 days post-last dose; type: functional, organism-based
Procedure, shortened: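 Female 6-week-old SPF NMRI mice, 7 per condition, infected orogastrically on days 1 and 3 with 100 μL Hp SS1 (5 × 10^8 CFU/mL). From day 8, compound given daily by oral gavage for 8 days in 100 μL of 5–10% DMSO/95–90% olive oil. Sacrificed day 24; stomach homogenate CFU/g counted after 5 days microaerophilic culture at 37 °C. Infected vehicle-treated controls; Mann-Whitney U and unpaired t tests, p ≤ 0.05.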

Row | SMILES | MIC [1] [µM] | MIC [2] [µM] | MIC [3] [µM] | Activity [9] | Activity [10] | CC50 [11] [µM] | selectivity ratio [12] | selectivity ratio [13] | selectivity ratio [14] | selectivity ratio [15] | selectivity ratio [16] | selectivity ratio [17] | selectivity ratio [18] | selectivity ratio [19] | selectivity ratio [20] | Activity (Escherichia coli) | Activity (Staphylococcus aureus) | other results
1 | COc1ccc(CSc2ccc(N)c3nonc23)cc1 | 13.9 (≈ 3.99 µg/mL) | 27.8 (≈ 7.99 µg/mL) | 27.8 (≈ 7.99 µg/mL) | Active | Active | – | – | – | – | – | – | – | – | – | – | – | – | inhibition [4]: Active; inhibition [5]: Active; inhibition [6]: Active; inhibition [7]: Active; Stability [8]: Stable
2 | O=[N+]([O-])CCc1ccccc1 | 212 (≈ 32 µg/mL) | 212 (≈ 32 µg/mL) | 106 (≈ 16 µg/mL) | Active | Active | > 1000 | > 4.7 | > 4.7 | > 9.4 | 4.7 | 4.7 | 4.7 | 605 | 4.7 | 4.7 | Non-Toxic | Non-Toxic | –
3 | COc1ccc(C[S+]([O-])c2ccc([N+](=O)[O-])c3nonc23)cc1 (stereo not drawn) | 12 (≈ 4 µg/mL) | 6 (≈ 2 µg/mL) | 6 (≈ 2 µg/mL) | Active | Active | 179 | 15 | 30 | 30 | – | – | – | – | – | – | Non-Toxic | Non-Toxic | –
4 | ONCCc1ccccc1 | > 233 | > 233 | > 233 | Active | Active | > 1000 | – | – | – | – | – | – | – | – | – | Non-Toxic | Non-Toxic | –
5 | NCCc1ccccc1 [PHENETHYLAMINE] | 132 (≈ 16 µg/mL) | 66 (≈ 8 µg/mL) | 66 (≈ 8 µg/mL) | Active | Active | > 1000 | > 7.6 | > 15 | > 15 | – | – | – | – | – | – | Non-Toxic | Non-Toxic | Activity [21]: Non-Toxic; Activity [22]: Non-Toxic; Activity [23]: Non-Toxic
6 | COc1ccc(CSc2ccc([N+](=O)[O-])c3nonc23)cc1 | 0.78 (≈ 0.248 µg/mL) | 1.6 (≈ 0.508 µg/mL) | 6.3 (≈ 2 µg/mL) | Active | Active | – | – | – | – | – | – | – | – | – | – | – | – | Stability [8]: Stable
7 | O=[N+]([O-])C1=Cc2cc(Cl)cc(Cl)c2OC1c1ccc(F)cc1 (stereo not drawn) | 0.37 (≈ 0.126 µg/mL) | 0.37 (≈ 0.126 µg/mL) | 0.37 (≈ 0.126 µg/mL) | Active | Active | – | – | – | – | – | – | – | – | – | – | – | – | –
8 | Cc1ncc([N+](=O)[O-])n1CCO [METRONIDAZOLE] | 2.9 (≈ 0.496 µg/mL) | 187 (≈ 32 µg/mL) | 12 (≈ 2.05 µg/mL) | Active | Active | > 1000 | > 345 | > 5.3 | > 83 | – | – | – | – | – | – | Non-Toxic | Non-Toxic | –
9 | COc1ccc(CS(=O)(=O)c2ccc(N)c3nonc23)cc1 | 100 (≈ 31.9 µg/mL) | 100 (≈ 31.9 µg/mL) | 100 (≈ 31.9 µg/mL) | Active | Active | > 1000 | > 10 | > 10 | > 10 | 10 | 10 | 20 | 20 | 10 | 10 | Non-Toxic | Non-Toxic | –
10 | COc1ccc(C2(C)SCc3cc(C)c(C)cc3CS2)cc1 | 6.1 (≈ 2.02 µg/mL) | 3 (≈ 0.992 µg/mL) | 3 (≈ 0.992 µg/mL) | Active | Active | – | – | – | – | – | – | – | – | – | – | – | – | Stability [8]: Stable
11 | O/N=C/Cc1cc(C(F)(F)F)cc(C(F)(F)F)c1 | 236 (≈ 64 µg/mL) | 59 (≈ 16 µg/mL) | 118 (≈ 32 µg/mL) | Active | Active | > 500 | > 2.1 | > 8.5 | > 4.2 | 4.2 | 4.2 | 4.2 | 34 | 4.2 | 4.2 | Non-Toxic | Non-Toxic | –
12 | O=[N+]([O-])CCc1cc(C(F)(F)F)cc(C(F)(F)F)c1 | 223 (≈ 64 µg/mL) | 56 (≈ 16.1 µg/mL) | 56 (≈ 16.1 µg/mL) | Active | Active | > 1000 | > 4.5 | > 18 | > 18 | 9 | 9 | 9 | 9 | 9 | 9 | Non-Toxic | Non-Toxic | Activity [21]: Non-Toxic; Activity [22]: Non-Toxic; Activity [23]: Non-Toxic; Activity (Helicobacter pylori): Active
13 | Cc1ncc(N)n1CCO | > 453 | 227 (≈ 32 µg/mL) | 453 (≈ 64 µg/mL) | Active | Active | > 1000 | – | > 4.4 | > 2.2 | – | – | – | – | – | – | Non-Toxic | Non-Toxic | –
